Activity, MIC and inhibition in vivo data for 20 molecules are collected here from ChEMBL document CHEMBL1155199, “Synthesis of 6-aminomethyl derivatives of benzopyran-4-one with dual biological properties: anti-inflammatory-analgesic and antimicrobial” (Eur J Med Chem, 2009).

The structures appear in SMILES notation. In brackets after ≈: the same amount, converted by molar mass.

One data set relates to Mus musculus. Put plainly: Analgesic activity in Swiss albino mouse assessed as protection against acetic acid-induced writhing at 20 mg/kg, po administered 1 hr before acetic acid challenge measured for 5 to 15 mins. The data set is classed as functional. Put shortly:
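Swiss albino mice (25–30 g), either sex, groups of six, habituated individually 30 min in test cage. Test agents 20 mg/kg suspended in 1.0% CMC given orally; controls received CMC only. 1 h later, 0.10 mL 1% aqueous acetic acid injected i.p. to induce writhing. Data are mean ± S.E., one-way ANOVA with post hoc test.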
For orientation: An intraperitoneal irritant provokes the stretching counted in writhing tests.

The subject of a further data set is Escherichia coli. Nature of the data set: Antibacterial activity against Escherichia coli ATCC 8739 by turbidity method. The data set is classed as functional.
The subject of a further data set is Rhizopus arrhizus. Put plainly: Antifungal activity against Rhizopus oryzae NRRL 21498. The data set is classed as functional. Put shortly: (§1)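 Antifungal screen against R. oryza NRRL-21498 and P. citrum NCIM-768 with fluconazole as reference. Compounds that inhibited growth of one or more organisms were taken forward to MIC determination, reported in µg/mL.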

Another data set deals with Staphylococcus aureus. Put plainly: Antibacterial activity against Staphylococcus aureus ATCC 29737 by turbidity method. The format is functional.
Data set [1] relates to Rattus norvegicus. Put plainly: Antiinflammatory activity in Wistar albino rat assessed as inhibition of carrageenan-induced paw edema at 20 mg/kg, po administered 30 mins before carrageenan challenge measured after 2 hrs relative to ibuprofen. The data set is classed as functional. Put shortly:
(§2)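 Wistar albino rats (180–200 g), either sex, randomized into groups of six. Dosed 20 mg/kg p.o.; controls received 0.5% CMC. 30 min later, 0.1 mL 0.1% carrageenan in sterile 0.9% NaCl injected subplantar into the right hind paw. Paw volume read by plethysmometer at 2 and 3 h. Expressed as % inhibition, mean ± SEM, ANOVA with post hoc test.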
A general note: In the carrageenan paw model, swelling and tenderness develop within hours.

In data set [2] the test system is Rattus norvegicus. Nature of the data set: Antiinflammatory activity in Wistar albino rat assessed as inhibition of carrageenan-induced paw edema at 20 mg/kg, po administered 30 mins before carrageenan challenge measured after 3 hrs relative to ibuprofen. The data set is classed as functional. Put shortly: as §2
Data set [3] deals with Rattus norvegicus. Put plainly: Gastrointestinal toxicity in Albino rat assessed as severity index at 60 mg/kg, po after 17 hrs relative to control. To be noted: in vivo. The data set is classed as organism-based. Further details: dose 60 mg/kg, route oral. Put shortly: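 Rats fasted 24 h (water allowed), then dosed orally at 60 mg/kg as a suspension in 1% methyl cellulose; controls received vehicle alone. Normal diet for 17 h after dosing. Stomach mucosa examined under a magnifying glass and scored: 0.5 redness, 1.0 spot ulcers, 1.5 haemorrhagic streaks, 2.0 ulcers >3 but <5, 3.0 ulcers >5. Severity index is the group mean score minus the control mean. Data are mean ± S.E.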

Data set [4] has as its system Rattus norvegicus. Nature of the data set: Effect on lipid peroxidation in Albino rat gastric mucosa assessed as malondialdehyde level per mg of protein at 60 mg/kg, po after 17 hrs relative to ibuprofen. The data set is classed as ADME, organism-based. The arrangement: dose 60 mg/kg, route oral. The conditions noted are these: in vivo. Put shortly:
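Lipid peroxidation measured by the Ohkawa thiobarbituric acid–MDA colorimetric method. Tubes were heated 30 min at 80 °C in a shaking water bath, chilled 10 min in ice water, and centrifuged at 3000 rpm for 15 min. Supernatant absorbance was read at 540 nm against a blank. Results are nmol MDA/mg protein, mean ± S.E.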

For another data set, the system named is Penicillium citrinum. Put plainly: Antifungal activity against Penicillium citrinum NCIM 768. The data set is classed as functional. Put shortly: as §1

As a reminder, the MIC is the lowest concentration that inhibits growth of the organism. Low readings indicate greater potency, high ones weaker potency. In general, inhibition in vivo refers to the percentage by which the read-out fell short of the control. With `COc1ccc(-c2cc(=O)c3cc(CN4CCOCC4)ccc3o2)cc1OC`, the Activity in the data set on Mus musculus was found to be 53.61%; in the data set with Rattus norvegicus [3], 0.1; with Rattus norvegicus [4], 0.331 nmol. The MIC against Escherichia coli, with Rhizopus arrhizus, against Staphylococcus aureus and against Penicillium citrinum was 10 µg/mL (≈ 26.2 µM) throughout. Further, the inhibition in vivo at 20 mg/kg is 61.8% in the data set on Rattus norvegicus [1] and 80.9% with Rattus norvegicus [2].
`OC(Cn1cncn1)(Cn1cncn1)c1ccc(F)cc1F` [FLUCONAZOLE]: the MIC with Rhizopus arrhizus and against Penicillium citrinum was 6.25 µg/mL (≈ 20.4 µM) in each case.
For the molecule `COc1ccc(-c2cc(=O)c3cc(CN(C)C)ccc3o2)cc1`, the minimum inhibitory concentration (MIC) worked out at 50 µg/mL (≈ 162 µM) against Escherichia coli, 10 µg/mL (≈ 32.3 µM) against Rhizopus arrhizus, 50 µg/mL (≈ 162 µM) with Staphylococcus aureus and 50 µg/mL (≈ 162 µM) against Penicillium citrinum. The results for the inhibition in vivo at 20 mg/kg in the data set on Rattus norvegicus [1] and in the data set on Rattus norvegicus [2] were 36% and 53.1%, respectively.
For `CN(C)Cc1ccc2oc(-c3ccccc3Cl)cc(=O)c2c1`, the MIC is 50 µg/mL (≈ 159 µM) in the data set on Escherichia coli, over 100 µg/mL against Rhizopus arrhizus, over 100 µg/mL against Staphylococcus aureus and over 100 µg/mL against Penicillium citrinum. Besides, the inhibition in vivo at 20 mg/kg was determined as 36.2% in the data set on Rattus norvegicus [1] and 54.3% in the data set with Rattus norvegicus [2].
For the molecule `COc1ccc(-c2cc(=O)c3cc(CNc4ccc(S(N)(=O)=O)cc4)ccc3o2)cc1`, the MIC was determined as 50 µg/mL (≈ 115 µM) against Escherichia coli, 10 µg/mL (≈ 22.9 µM) in the data set on Rhizopus arrhizus, 25 µg/mL (≈ 57.3 µM) against Staphylococcus aureus and 25 µg/mL (≈ 57.3 µM) against Penicillium citrinum. For the same molecule, the inhibition in vivo at 20 mg/kg with Rattus norvegicus [1] was 25.3%; in the data set with Rattus norvegicus [2], 60.5%.
`COc1ccc(-c2cc(=O)c3cc(CN4CCNCC4)ccc3o2)cc1OC`: the Activity in the data set with Mus musculus was found to be 45.38%; with Rattus norvegicus [3] it was 0.4; in the data set with Rattus norvegicus [4], 0.525 nmol. The MIC against Escherichia coli is 10 µg/mL (≈ 26.3 µM); against Rhizopus arrhizus it was 25 µg/mL (≈ 65.7 µM); in the data set with Staphylococcus aureus, 25 µg/mL (≈ 65.7 µM); with Penicillium citrinum it was 50 µg/mL (≈ 131 µM). Also, the inhibition in vivo at 20 mg/kg with Rattus norvegicus [1] turned out to be 54%; in the data set with Rattus norvegicus [2], 72.2%.
As to `O=c1cc(-c2ccccc2Cl)oc2ccc(CN3CCNCC3)cc12`, the Activity with Mus musculus came to 48.39%; in the data set on Rattus norvegicus [3] it was 0.3; in the data set on Rattus norvegicus [4], 0.403 nmol. The MIC against Escherichia coli was over 100 µg/mL; against Rhizopus arrhizus, 50 µg/mL (≈ 141 µM); against Staphylococcus aureus, over 100 µg/mL; against Penicillium citrinum it was 50 µg/mL (≈ 141 µM). Moreover, the inhibition in vivo at 20 mg/kg is 56% in the data set with Rattus norvegicus [1] and 73.9% in the data set with Rattus norvegicus [2].
For `O=c1cc(-c2ccccc2Cl)oc2ccc(CN3CCOCC3)cc12`, the Activity with Mus musculus is on record as 54.81%; in the data set with Rattus norvegicus [3], 0.1; in the data set with Rattus norvegicus [4], 0.352 nmol. The MIC is over 100 µg/mL against Escherichia coli, 25 µg/mL (≈ 70.3 µM) in the data set on Rhizopus arrhizus, 50 µg/mL (≈ 141 µM) against Staphylococcus aureus and 25 µg/mL (≈ 70.3 µM) against Penicillium citrinum. Besides, the figures for the inhibition in vivo at 20 mg/kg with Rattus norvegicus [1] and in the data set on Rattus norvegicus [2] were 64.4% and 82.5%, respectively.
Turning to `COc1ccc(-c2cc(=O)c3cc(CCl)ccc3o2)cc1`, the MIC against Escherichia coli was 50 µg/mL (≈ 166 µM); against Rhizopus arrhizus it was 10 µg/mL (≈ 33.3 µM); in the data set with Staphylococcus aureus it was 10 µg/mL (≈ 33.3 µM); in the data set with Penicillium citrinum, over 100 µg/mL. The inhibition in vivo at 20 mg/kg with Rattus norvegicus [1] was determined as 32.2%; in the data set with Rattus norvegicus [2] it was 38.7%.
As to `COc1ccc(-c2cc(=O)c3cc(CNc4ccc(C)cc4)ccc3o2)cc1OC`, the MIC against Escherichia coli came out at 50 µg/mL (≈ 125 µM); in the data set with Rhizopus arrhizus, 25 µg/mL (≈ 62.3 µM); against Staphylococcus aureus, 25 µg/mL (≈ 62.3 µM); in the data set with Penicillium citrinum it was 25 µg/mL (≈ 62.3 µM). Also, the inhibition in vivo at 20 mg/kg is 18.7% in the data set on Rattus norvegicus [1] and 50.8% in the data set on Rattus norvegicus [2].
As for `COc1ccc(-c2cc(=O)c3cc(CCl)ccc3o2)cc1OC`, the MIC in the data set on Escherichia coli was 50 µg/mL (≈ 151 µM); in the data set on Rhizopus arrhizus, 10 µg/mL (≈ 30.2 µM); against Staphylococcus aureus, 10 µg/mL (≈ 30.2 µM); with Penicillium citrinum, over 100 µg/mL. The figures for the inhibition in vivo at 20 mg/kg in the data set with Rattus norvegicus [1] and in the data set with Rattus norvegicus [2] were 33.3% and 49.4%, respectively.
Consider `COc1ccc(-c2cc(=O)c3cc(CN(C)C)ccc3o2)cc1OC`, for which the MIC is 25 µg/mL (≈ 73.7 µM) against Escherichia coli, 10 µg/mL (≈ 29.5 µM) with Rhizopus arrhizus, 25 µg/mL (≈ 73.7 µM) against Staphylococcus aureus and 50 µg/mL (≈ 147 µM) in the data set with Penicillium citrinum. The inhibition in vivo at 20 mg/kg with Rattus norvegicus [1] was 29.8%; in the data set with Rattus norvegicus [2] it was 51%.
For `COc1ccc(-c2cc(=O)c3cc(CNc4ccc(C)cc4)ccc3o2)cc1`, the MIC with Escherichia coli was 50 µg/mL (≈ 135 µM); against Rhizopus arrhizus, 50 µg/mL (≈ 135 µM); in the data set on Staphylococcus aureus, 50 µg/mL (≈ 135 µM); in the data set with Penicillium citrinum, over 100 µg/mL. Moreover, the inhibition in vivo at 20 mg/kg with Rattus norvegicus [1] stood at 18.7%; with Rattus norvegicus [2] it was 51%.
For `COc1ccc(-c2cc(=O)c3cc(CN4CCOCC4)ccc3o2)cc1`, the Activity stood at 50.8% in the data set on Mus musculus, 0.2 in the data set with Rattus norvegicus [3] and 0.526 nmol in the data set with Rattus norvegicus [4]. For the same molecule, the MIC in the data set on Escherichia coli, in the data set on Rhizopus arrhizus, in the data set on Staphylococcus aureus and against Penicillium citrinum was 10 µg/mL (≈ 28.5 µM) throughout. The inhibition in vivo at 20 mg/kg in the data set with Rattus norvegicus [1] worked out at 62.7%; in the data set on Rattus norvegicus [2], 75.3%.
As to `COc1ccc(-c2cc(=O)c3cc(CNc4ccc(S(N)(=O)=O)cc4)ccc3o2)cc1OC`, the MIC against Escherichia coli was 10 µg/mL (≈ 21.4 µM); with Rhizopus arrhizus it was 10 µg/mL (≈ 21.4 µM); against Staphylococcus aureus it was 25 µg/mL (≈ 53.6 µM); against Penicillium citrinum, 10 µg/mL (≈ 21.4 µM). The inhibition in vivo at 20 mg/kg in the data set on Rattus norvegicus [1] was determined as 27.1%; in the data set with Rattus norvegicus [2], 60.5%.
For `NS(=O)(=O)c1ccc(NCc2ccc3oc(-c4ccccc4Cl)cc(=O)c3c2)cc1`, the MIC in the data set with Escherichia coli was 50 µg/mL (≈ 113 µM); against Rhizopus arrhizus, over 100 µg/mL; in the data set with Staphylococcus aureus, 50 µg/mL (≈ 113 µM); against Penicillium citrinum it was 25 µg/mL (≈ 56.7 µM). The inhibition in vivo at 20 mg/kg was found to be 32.2% in the data set on Rattus norvegicus [1] and 58.2% in the data set on Rattus norvegicus [2].
`COc1ccc(-c2cc(=O)c3cc(CN4CCNCC4)ccc3o2)cc1`: the results for the Activity with Mus musculus, with Rattus norvegicus [3] and with Rattus norvegicus [4] were 40.36%, 0.4 and 0.599 nmol, respectively. The MIC against Escherichia coli is 50 µg/mL (≈ 143 µM); against Rhizopus arrhizus, 50 µg/mL (≈ 143 µM); against Staphylococcus aureus, 50 µg/mL (≈ 143 µM); against Penicillium citrinum it was over 100 µg/mL. For the same molecule, the inhibition in vivo at 20 mg/kg worked out at 39.5% in the data set on Rattus norvegicus [1] and 68.9% in the data set on Rattus norvegicus [2].
With `CC(C)Cc1ccc(C(C)C(=O)O)cc1` (stereo unspecified) [IBUPROFEN], the Activity in the data set on Mus musculus is on record as 65.06%; in the data set on Rattus norvegicus [3], 0.9.
With `Cc1ccc(NCc2ccc3oc(-c4ccccc4Cl)cc(=O)c3c2)cc1`, the MIC against Escherichia coli was over 100 µg/mL; against Rhizopus arrhizus it was 50 µg/mL (≈ 133 µM); against Staphylococcus aureus, over 100 µg/mL; against Penicillium citrinum, over 100 µg/mL. Moreover, the inhibition in vivo at 20 mg/kg was determined as 19.8% in the data set on Rattus norvegicus [1] and 52.7% in the data set on Rattus norvegicus [2].
As for `CCn1cc(C(=O)O)c(=O)c2cc(F)c(N3CCNCC3)cc21` [NORFLOXACIN], the MIC in the data set with Escherichia coli and with Staphylococcus aureus was 6.25 µg/mL (≈ 19.6 µM) in each case.
